Measured values reported in ChEMBL document CHEMBL1141159, “Design, synthesis, and antiviral activity of 2'-deoxy-2'-fluoro-2'-C-methylcytidine, a potent inhibitor of hepatitis C virus replication” (2005).

Key:
Type in all cases: functional
Huh-7 [1] = assay: Effective concentration required to reduce HCV replication RNA levels in Huh7 cells by 90% determined by HCV replicon assay; details: Homo sapiens
Outline: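 Subgenomic HCV replicon cells were treated with compound, and HCV RNA was quantified by real-time quantitative RT-PCR to derive the concentration giving 90% reduction.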

[2] = Effective concentration required to reduce cytopathic effects caused by bovine viral diarrhea virus (BVDV) in MDBK cells by 90%; details: Bos taurus
Huh-7 [3] = assay: Cytotoxic concentration against HCV replication RNA levels in Huh7 cells determined by HCV replicon assay; details: Homo sapiens
Outline: (§1)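 Cytotoxicity (CC50) read by MTS colorimetric cell-proliferation assay after 4 days of compound exposure.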

[4] = Cytotoxic concentration against bovine viral diarrhea virus (BVDV) in MDBK cells; details: Bos taurus; outline: as §1

Row | SMILES | EC90 (Huh-7 [1]) | EC90 [2] | CC50 (Huh-7 [3]) | CC50 [4]
1 | C[C@@]1(F)[C@H](O)[C@@H](CO)O[C@H]1n1ccc(=O)[nH]c1=O | > 100 µM | > 100 µM | > 100 µM | > 100 µM
2 | Nc1ccn([C@@H]2O[C@H](CO)[C@@H](O)[C@@H]2F)c(=O)n1 | 6.5 µM | > 100 µM | > 100 µM | > 100 µM
3 | C[C@@]1(F)[C@H](O)[C@@H](CO)O[C@H]1n1ccc(N)nc1=O | 5.4 µM | > 100 µM | > 100 µM | > 100 µM
4 | C[C@@]1(O)[C@H](O)[C@@H](CO)O[C@H]1n1ccc(N)nc1=O | 19 µM | 2.3 µM | > 100 µM | > 100 µM
